Source: ChEMBL document CHEMBL1240376, “Characterization of small ColE-like plasmids mediating widespread dissemination of the qnrB19 gene in commensal enterobacteria” (2010)
Converted amounts (≈) assume the structure as drawn.

Columns and labels:
Assay type in all cases: functional
Escherichia coli [1] = assay: Antibacterial activity against tetracycline trimethoprim sulfamethoxazole kanamycin-resistant Escherichia coli isolate C14-9 carrying qnrB19 gene
In short: (§1)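 MICs determined by broth microdilution following CLSI guidelines, with E. coli ATCC 25922 as quality-control strain in every run. Disk diffusion susceptibility was also performed per CLSI.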

Escherichia coli [2] = assay: Antibacterial activity against ampicillin sulfamethoxazole streptomycin kanamycin-resistant Escherichia coli isolate V6-9 carrying qnrB19 gene; in short: as §1
Escherichia coli [3] = assay: Antibacterial activity against Escherichia coli HB101; in short: as §1
Escherichia coli [4] = assay: Antibacterial activity against ampicillin tetracyclin streptomycin kanamycin-resistant Escherichia coli isolate V32-1 carrying qnrB19 gene; in short: as §1
Escherichia coli [5] = assay: Antibacterial activity against ampicillin tetracycline trimethoprim sulfamethoxazole streptomycin-resistant Escherichia coli isolate Y6-7 carrying qnrB19 gene; in short: as §1
Escherichia coli [6] = assay: Antibacterial activity against tetracycline sulfamethoxazole streptomycin kanamycin-resistant Escherichia coli isolate M66-6 carrying qnrB19 gene; in short: as §1

## C[C@H]1COc2c(N3CCN(C)CC3)c(F)cc3c(=O)c(C(=O)O)cn1c23.C[C@H]1COc2c(N3CCN(C)CC3)c(F)cc3c(=O)c(C(=O)O)cn1c23.O [LEVOFLOXACIN]
Escherichia coli [1]
  MIC: 0.25 µg/mL
Escherichia coli [2]
  MIC: 0.25 µg/mL
Escherichia coli [3]
  MIC: 0.0075 µg/mL
Escherichia coli [4]
  MIC: 0.25 µg/mL

## CCn1cc(C(=O)O)c(=O)c2ccc(C)nc21 [NALIDIXIC ACID]
Escherichia coli [5]
  MIC: 16 µg/mL (≈ 68.9 µM)
Escherichia coli [1]
  MIC: 32 µg/mL (≈ 138 µM)
Escherichia coli [6]
  MIC: 16 µg/mL (≈ 68.9 µM)
Escherichia coli [2]
  MIC: 32 µg/mL (≈ 138 µM)
Escherichia coli [3]
  MIC: 4 µg/mL (≈ 17.2 µM)
Escherichia coli [4]
  MIC: 32 µg/mL (≈ 138 µM)

## CCn1cc(C(=O)O)c(=O)c2cc(F)c(N3CCNCC3)cc21 [NORFLOXACIN]
Escherichia coli [5]
  MIC: 0.25 µg/mL (≈ 0.783 µM)
Escherichia coli [1]
  MIC: 0.5 µg/mL (≈ 1.57 µM)
Escherichia coli [6]
  MIC: 0.25 µg/mL (≈ 0.783 µM)
Escherichia coli [2]
  MIC: 0.5 µg/mL (≈ 1.57 µM)
Escherichia coli [3]
  MIC: 0.003 µg/mL (≈ 0.00939 µM)
Escherichia coli [4]
  MIC: 0.25 µg/mL (≈ 0.783 µM)
